Experimental data as given in ChEMBL document CHEMBL5303300, “EUbOPEN Chemogenomics Library - Multiplex” (2023).
Values joined by “and” are separate entries in the source; they are usually repeats but may differ in a detail not shown here. Equal entries are not always repeated.

Tested on: HEK-293T
Assay: Multiplex assay against HEK293T
Assay type: toxicity, cell-based
Conditions: human, number of replicates 2
Method in brief: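 Cells were classed with CellPathfinder machine-learning gating, first as Hoechst high-intensity objects or normal cells, then (normal cells) as healthy, pyknosed or fragmented nuclei, and finally (pyknosed cells) as mitotic or apoptotic. Staining of live cells at seeding used Hoechst33342, BioTracker Green Microtubule Cytoskeleton Dye, MitoTracker Red and Annexin V Alexa Fluor 680, with imaging on a CQ1 microscope at 37°C and 5% CO2 after compound addition. Tubulin, mitochondrial-mass and membrane-permeability phenotypes are per cents of healthy-nucleus cells.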

[1] = 12 h, 1 µM, compound concentration 1 uM
[2] = 12 h, 10 µM, compound concentration 10 uM
[3] = 24 h, 1 µM, compound concentration 1 uM
[4] = 24 h, 10 µM, compound concentration 10 uM
[5] = 48 h, 1 µM, compound concentration 1 uM
[6] = 48 h, 10 µM, compound concentration 10 uM

SMILES: CC(C)NC(=O)[C@H]1CCC[C@H]1Nc1nc(Nc2ccc(C(=O)N(C)C3CCN(C)CC3)cc2)ncc1Cl
- Population Apoptotic (%) [1]: 64% and 57%
- Population Fragmented Nuclei (%) [1]: 3% and 1%
- Population Healthy Nuclei (%) [1]: 79% and 87%
- Population Hoechst High Intensity Objects (%) [1]: 7% and 8%
- Population Membrane Permeable-Phenotype (%) [1]: 4% and 2%
- Population Mitochondria Different-Phenotype (%) [1]: 17% and 15%
- Population Mitotic Cells (%) [1]: 35% and 42%
- Population Normal (%) [1]: 92% and 91%
- Population Pyknosed Nuclei (%) [1]: 16% and 10%
- Population Tubulin-Different-Phenotype (%) [1]: 60% and 58%
- Total Cell Count [1]: 568 and 503
- Population Apoptotic (%) [2]: 47% and 56%
- Population Fragmented Nuclei (%) [2]: 3% and 2%
- Population Healthy Nuclei (%) [2]: 87% and 86%
- Population Hoechst High Intensity Objects (%) [2]: 8% and 7%
- Population Membrane Permeable-Phenotype (%) [2]: 4%
- Population Mitochondria Different-Phenotype (%) [2]: 29% and 30%
- Population Mitotic Cells (%) [2]: 52% and 43%
- Population Normal (%) [2]: 91% and 92%
- Population Pyknosed Nuclei (%) [2]: 9% and 10%
- Population Tubulin-Different-Phenotype (%) [2]: 88% and 87%
- Total Cell Count [2]: 520 and 480
- Population Apoptotic (%) [3]: 64% and 61%
- Population Fragmented Nuclei (%) [3]: 5% and 6%
- Population Healthy Nuclei (%) [3]: 76% and 84%
- Population Hoechst High Intensity Objects (%) [3]: 9% and 10%
- Population Membrane Permeable-Phenotype (%) [3]: 2%
- Population Mitochondria Different-Phenotype (%) [3]: 9% and 5%
- Population Mitotic Cells (%) [3]: 35% and 38%
- Population Normal (%) [3]: 90% and 89%
- Population Pyknosed Nuclei (%) [3]: 17% and 8%
- Population Tubulin-Different-Phenotype (%) [3]: 43% and 37%
- Total Cell Count [3]: 653 and 524
- Population Apoptotic (%) [4]: 52% and 54%
- Population Fragmented Nuclei (%) [4]: 3% and 4%
- Population Healthy Nuclei (%) [4]: 85% and 87%
- Population Hoechst High Intensity Objects (%) [4]: 6% and 9%
- Population Membrane Permeable-Phenotype (%) [4]: 6% and 3%
- Population Mitochondria Different-Phenotype (%) [4]: 16% and 18%
- Population Mitotic Cells (%) [4]: 47% and 45%
- Population Normal (%) [4]: 93% and 90%
- Population Pyknosed Nuclei (%) [4]: 11% and 7%
- Population Tubulin-Different-Phenotype (%) [4]: 74% and 81%
- Total Cell Count [4]: 514 and 516
- Population Apoptotic (%) [5]: 68% and 45%
- Population Fragmented Nuclei (%) [5]: 9% and 8%
- Population Healthy Nuclei (%) [5]: 84% and 89%
- Population Hoechst High Intensity Objects (%) [5]: 9% and 10%
- Population Membrane Permeable-Phenotype (%) [5]: 3% and 1%
- Population Mitochondria Different-Phenotype (%) [5]: 1% and 2%
- Population Mitotic Cells (%) [5]: 31% and 54%
- Population Normal (%) [5]: 90% and 89%
- Population Pyknosed Nuclei (%) [5]: 5% and 2%
- Population Tubulin-Different-Phenotype (%) [5]: 22% and 20%
- Total Cell Count [5]: 714 and 606
- Population Apoptotic (%) [6]: 47% and 53%
- Population Fragmented Nuclei (%) [6]: 8% and 10%
- Population Healthy Nuclei (%) [6]: 84% and 85%
- Population Hoechst High Intensity Objects (%) [6]: 10% and 11%
- Population Membrane Permeable-Phenotype (%) [6]: 3% and 4%
- Population Mitochondria Different-Phenotype (%) [6]: 5%
- Population Mitotic Cells (%) [6]: 52% and 46%
- Population Normal (%) [6]: 89% and 88%
- Population Pyknosed Nuclei (%) [6]: 6% and 4%
- Population Tubulin-Different-Phenotype (%) [6]: 67% and 70%
- Total Cell Count [6]: 617 and 637

SMILES: CCN(CC)C/C=C/C(=O)Nc1cc2c(Nc3ccc(F)c(Cl)c3)ncnc2cc1OCC1CC1
- Population Apoptotic (%) [1]: 61% and 46%
- Population Fragmented Nuclei (%) [1]: 3% and 4%
- Population Healthy Nuclei (%) [1]: 79%
- Population Hoechst High Intensity Objects (%) [1]: 4% and 7%
- Population Membrane Permeable-Phenotype (%) [1]: 6% and 5%
- Population Mitochondria Different-Phenotype (%) [1]: 26% and 30%
- Population Mitotic Cells (%) [1]: 38% and 53%
- Population Normal (%) [1]: 95% and 92%
- Population Pyknosed Nuclei (%) [1]: 17% and 15%
- Population Tubulin-Different-Phenotype (%) [1]: 81% and 90%
- Total Cell Count [1]: 435 and 525
- Population Apoptotic (%) [2]: 81% and 84%
- Population Fragmented Nuclei (%) [2]: 1% and 6%
- Population Healthy Nuclei (%) [2]: 68% and 69%
- Population Hoechst High Intensity Objects (%) [2]: 8% and 6%
- Population Membrane Permeable-Phenotype (%) [2]: 4% and 3%
- Population Mitochondria Different-Phenotype (%) [2]: 76% and 83%
- Population Mitotic Cells (%) [2]: 18% and 15%
- Population Normal (%) [2]: 91% and 93%
- Population Pyknosed Nuclei (%) [2]: 29% and 23%
- Population Tubulin-Different-Phenotype (%) [2]: 84% and 78%
- Total Cell Count [2]: 283 and 298
- Population Apoptotic (%) [3]: 50%
- Population Fragmented Nuclei (%) [3]: 5% and 6%
- Population Healthy Nuclei (%) [3]: 81% and 84%
- Population Hoechst High Intensity Objects (%) [3]: 6% and 9%
- Population Membrane Permeable-Phenotype (%) [3]: 4% and 5%
- Population Mitochondria Different-Phenotype (%) [3]: 14% and 19%
- Population Mitotic Cells (%) [3]: 50% and 49%
- Population Normal (%) [3]: 93% and 90%
- Population Pyknosed Nuclei (%) [3]: 12% and 8%
- Population Tubulin-Different-Phenotype (%) [3]: 59% and 72%
- Total Cell Count [3]: 687 and 743
- Population Apoptotic (%) [4]: 84% and 81%
- Population Fragmented Nuclei (%) [4]: 2% and 4%
- Population Healthy Nuclei (%) [4]: 47% and 45%
- Population Hoechst High Intensity Objects (%) [4]: 10%
- Population Membrane Permeable-Phenotype (%) [4]: 2% and 1%
- Population Mitochondria Different-Phenotype (%) [4]: 92% and 93%
- Population Mitotic Cells (%) [4]: 15% and 18%
- Population Normal (%) [4]: 89%
- Population Pyknosed Nuclei (%) [4]: 49%
- Population Tubulin-Different-Phenotype (%) [4]: 88% and 77%
- Total Cell Count [4]: 274 and 323
- Population Apoptotic (%) [5]: 30%
- Population Fragmented Nuclei (%) [5]: 9%
- Population Healthy Nuclei (%) [5]: 84%
- Population Hoechst High Intensity Objects (%) [5]: 9% and 7%
- Population Membrane Permeable-Phenotype (%) [5]: 4% and 6%
- Population Mitochondria Different-Phenotype (%) [5]: 5% and 2%
- Population Mitotic Cells (%) [5]: 69%
- Population Normal (%) [5]: 90% and 92%
- Population Pyknosed Nuclei (%) [5]: 5% and 6%
- Population Tubulin-Different-Phenotype (%) [5]: 53% and 34%
- Total Cell Count [5]: 1264 and 1265
- Population Apoptotic (%) [6]: 84% and 87%
- Population Fragmented Nuclei (%) [6]: 7% and 11%
- Population Healthy Nuclei (%) [6]: 32% and 33%
- Population Hoechst High Intensity Objects (%) [6]: 8% and 15%
- Population Membrane Permeable-Phenotype (%) [6]: 5% and 2%
- Population Mitochondria Different-Phenotype (%) [6]: 87% and 94%
- Population Mitotic Cells (%) [6]: 15% and 12%
- Population Normal (%) [6]: 91% and 84%
- Population Pyknosed Nuclei (%) [6]: 59% and 55%
- Population Tubulin-Different-Phenotype (%) [6]: 84% and 80%
- Total Cell Count [6]: 396 and 360

SMILES: COC(=O)Nc1nc2c(s1)-c1c(c(-c3cccnc3)nn1-c1ccc(C3(N(C)C)CC3)cc1)CC2.Cl.Cl
- Population Apoptotic (%) [1]: 62% and 58%
- Population Fragmented Nuclei (%) [1]: 5% and 1%
- Population Healthy Nuclei (%) [1]: 82% and 89%
- Population Hoechst High Intensity Objects (%) [1]: 11% and 10%
- Population Membrane Permeable-Phenotype (%) [1]: 1%
- Population Mitochondria Different-Phenotype (%) [1]: 41% and 51%
- Population Mitotic Cells (%) [1]: 37% and 41%
- Population Normal (%) [1]: 88% and 89%
- Population Pyknosed Nuclei (%) [1]: 12% and 9%
- Population Tubulin-Different-Phenotype (%) [1]: 75% and 76%
- Total Cell Count [1]: 359 and 348
- Population Apoptotic (%) [2]: 73% and 64%
- Population Fragmented Nuclei (%) [2]: 5%
- Population Healthy Nuclei (%) [2]: 75% and 82%
- Population Hoechst High Intensity Objects (%) [2]: 17% and 10%
- Population Membrane Permeable-Phenotype (%) [2]: 3%
- Population Mitochondria Different-Phenotype (%) [2]: 66% and 52%
- Population Mitotic Cells (%) [2]: 26% and 35%
- Population Normal (%) [2]: 82% and 89%
- Population Pyknosed Nuclei (%) [2]: 18% and 11%
- Population Tubulin-Different-Phenotype (%) [2]: 90% and 87%
- Total Cell Count [2]: 245 and 351
- Population Apoptotic (%) [3]: 66% and 71%
- Population Fragmented Nuclei (%) [3]: 4%
- Population Healthy Nuclei (%) [3]: 81% and 82%
- Population Hoechst High Intensity Objects (%) [3]: 20% and 17%
- Population Membrane Permeable-Phenotype (%) [3]: 2% and 1%
- Population Mitochondria Different-Phenotype (%) [3]: 43% and 55%
- Population Mitotic Cells (%) [3]: 33% and 28%
- Population Normal (%) [3]: 79% and 82%
- Population Pyknosed Nuclei (%) [3]: 14% and 12%
- Population Tubulin-Different-Phenotype (%) [3]: 81% and 85%
- Total Cell Count [3]: 313 and 342
- Population Apoptotic (%) [4]: 67% and 58%
- Population Fragmented Nuclei (%) [4]: 8% and 6%
- Population Healthy Nuclei (%) [4]: 70% and 78%
- Population Hoechst High Intensity Objects (%) [4]: 15% and 18%
- Population Membrane Permeable-Phenotype (%) [4]: 4% and 3%
- Population Mitochondria Different-Phenotype (%) [4]: 70% and 52%
- Population Mitotic Cells (%) [4]: 32% and 41%
- Population Normal (%) [4]: 85% and 81%
- Population Pyknosed Nuclei (%) [4]: 21% and 14%
- Population Tubulin-Different-Phenotype (%) [4]: 86% and 82%
- Total Cell Count [4]: 240 and 296
- Population Apoptotic (%) [5]: 62%
- Population Fragmented Nuclei (%) [5]: 11% and 8%
- Population Healthy Nuclei (%) [5]: 81% and 80%
- Population Hoechst High Intensity Objects (%) [5]: 23% and 25%
- Population Membrane Permeable-Phenotype (%) [5]: 1%
- Population Mitochondria Different-Phenotype (%) [5]: 19% and 27%
- Population Mitotic Cells (%) [5]: 37%
- Population Normal (%) [5]: 76% and 74%
- Population Pyknosed Nuclei (%) [5]: 6% and 11%
- Population Tubulin-Different-Phenotype (%) [5]: 78% and 76%
- Total Cell Count [5]: 490 and 355
- Population Apoptotic (%) [6]: 64% and 60%
- Population Fragmented Nuclei (%) [6]: 8% and 11%
- Population Healthy Nuclei (%) [6]: 77% and 80%
- Population Hoechst High Intensity Objects (%) [6]: 17% and 20%
- Population Membrane Permeable-Phenotype (%) [6]: 3% and 2%
- Population Mitochondria Different-Phenotype (%) [6]: 45% and 39%
- Population Mitotic Cells (%) [6]: 35% and 40%
- Population Normal (%) [6]: 82% and 79%
- Population Pyknosed Nuclei (%) [6]: 13% and 8%
- Population Tubulin-Different-Phenotype (%) [6]: 80% and 77%
- Total Cell Count [6]: 310 and 354
